Experiments:
[1] = system: HBV replication in AML12HBV10 cells; assay: Antiviral dot blot hybridization assay of HBV DNA in AML12HBV10 cells; format: cell-based, hepatitis B virus (mouse hepatocyte-derived cell line)
[2] = system: HBV replication in AML12HBV10 cells; settings: HBV AML12HBV10 cell line; cited from earlier work
[3] = system: HBV capsid assembly and pgRNA encapsidation in AML12HBV10 cells; assay: Mode of action study in AML12HBV10 cells; format: cell-based, hepatitis B virus (mouse hepatocyte-derived cell line); settings: 2 days, ETV 1 μM; for amount of encapsidated pgRNA / viral DNA replication intermediates: Bay 41-4109 2 μM, DVR-23 5 μM; for amount of encapsidated pgRNA / viral DNA replication intermediates / amount of total viral RNA / amount of core protein: 17 or 18 1 or 5 μM; for amount of encapsidated pgRNA / amount of total viral RNA: Northern blot; for viral DNA replication intermediates: Southern blot; for amount of core protein: Western blot
Outline: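 Mouse hepatocyte-derived AML12HBV10 cells carry a tetracycline-inducible, envelope-deficient HBV genome. They were seeded in 24-well plates, kept with tet (negative control) or without it for 24 h, then DMSO- or compound-treated for 48 h. Read-outs: total RNA and encapsidated pgRNA by Northern blot (rRNA loading); Cp by Western blot with antibody to its C-terminal 14 residues (β-actin loading); capsids and core DNA by native agarose particle gel.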

SMILES: O=C(Nc1ccc(F)c(Cl)c1)N1CCN[C@H]2CCCC[C@H]21 (relative stereo) [Compound 34, Cis-N-(3-chloro-4-fluorophenyl)octahydroquinoxaline-1(2H)-carboxamide]
- anti-HBV activity (in words) ([1]; AML12HBV10 cells): loss of activity

SMILES: O=C(Nc1ccc(F)c(Cl)c1)c1cccc2c1OCCO2 [38017 (8)]
- EC50 (in words) [2]: sub-micromolar

SMILES: COC(=O)C1=C(C)NC(c2ncc(F)cc2F)=N[C@H]1c1ccc(F)cc1Cl [Bay 41-4109]
- amount of encapsidated pgRNA [3]: significantly reduced
- viral DNA replication intermediates [3]: viral DNA replication was inhibited

SMILES: O=C(Nc1ccc(F)c(Cl)c1)N1CCNc2ccccc21 [Compound 17, N-(3-chloro-4-fluorophenyl)-3,4-dihydroquinoxaline-1(2H)-carboxamide]
- amount of total viral RNA [3]: did not alter
- amount of core protein [3]: did not alter
- amount of encapsidated pgRNA [3]: drastically reduced
- viral DNA replication intermediates [3]: drastically reduced

SMILES: O=C(Nc1ccc(F)c(Cl)c1)N1CCN(C(=O)Nc2ccc(F)c(Cl)c2)c2ccccc21 [Compound 18, N^1,N^4-bis(3-chloro-4-fluorophenyl)-2,3-dihydroquinoxaline-1,4-dicarboxamide]
- amount of total viral RNA [3]: did not alter
- amount of core protein [3]: did not alter
- amount of encapsidated pgRNA [3]: drastically reduced
- viral DNA replication intermediates [3]: drastically reduced

SMILES: O=C(Nc1ccc(F)c(Cl)c1)C1CCNc2ccccc21 (stereo not drawn) [Compound 23, N-(3-chloro-4-fluorophenyl)-1,2,3,4-tetrahydroquinoline-4-carboxamide]
- anti-HBV activity (in words) ([1]; AML12HBV10 cells): loss of activity

SMILES: O=S(=O)(Nc1ccc(F)c(Cl)c1)N1CCNc2ccccc21 [Compound 26, N-(3-chloro-4-fluorophenyl)-3,4-dihydroquinoxaline-1(2H)-sulfonamide]
- anti-HBV activity (in words) ([1]; AML12HBV10 cells): loss of activity

SMILES: O=C(Nc1ccc(F)c(Cl)c1)N1CCCc2ccccc21 [Compound 27, N-(3-chloro-4-fluorophenyl)-3,4-dihydroquinoline-1(2H)-carboxamide]
- reduction of activity relative to 17 ([1]; AML12HBV10 cells, replacement of 4-N with CH2): 3 fold

SMILES: NC1CCN(C(=O)Nc2ccc(F)c(Cl)c2)c2ccccc21 (stereo not drawn) [Compound 28, 4-Amino-N-(3-chloro-4-fluorophenyl)-3,4-dihydroquinoline-1(2H)-carboxamide]
- anti-HBV activity (in words) ([1]; AML12HBV10 cells): no activity was observed

SMILES: O=C1CN(C(=O)Nc2ccc(F)c(Cl)c2)c2ccccc2N1 [Compound 29, N-(3-chloro-4-fluorophenyl)-3-oxo-3,4-dihydroquinoxaline-1(2H)-carboxamide]
- anti-HBV activity (in words) ([1]; AML12HBV10 cells): inactive

SMILES: O=C(Nc1ccc(F)c(Cl)c1)N1CCc2ccccc21 [Compound 30, N-(3-chloro-4-fluorophenyl)indoline-1-carboxamide]
- anti-HBV activity (in words) ([1]; AML12HBV10 cells): maintained activity

SMILES: O=C(Nc1ccc(F)c(Cl)c1)N1CCCCc2ccccc21 [Compound 32, N-(3-chloro-4-fluorophenyl)-2,3,4,5-tetrahydro-1H-benzo[b]azepine-1-carboxamide]
- anti-HBV activity (in words) ([1]; AML12HBV10 cells): diminished the activity

SMILES: O=C(Nc1ccc(F)c(C(F)F)c1)N1CCNc2ccccc21 [Compound 35, N-(3-(difluoromethyl)-4-fluorophenyl)-3,4-dihydroquinoxaline-1(2H)-carboxamide]
- anti-HBV activity (in words) ([1]; AML12HBV10 cells): improved the potencies

SMILES: O=C(NCc1cccc(Cl)c1)N1CCNc2ccccc21 [Compound 44, N-(3-chlorobenzyl)-3,4-dihydroquinoxaline-1(2H)-carboxamide]
- anti-HBV activity (in words) ([1]; AML12HBV10 cells): reduced the activity

SMILES: O=C(Cc1ccc(F)c(Cl)c1)N1CCNc2ccccc21 [Compound 45, 2-(3-chloro-4-fluorophenyl)-1-(3,4-dihydroquinoxalin-1(2H)-yl)ethanone]
- anti-HBV activity (in words) ([1]; AML12HBV10 cells): loss of activity

SMILES: O=C(Nc1ccc(F)c(Cl)c1)N1c2ccccc2NCC1CN1CCOCC1 (stereo not drawn) [Compound 71, N-(3-chloro-4-fluorophenyl)-2-(morpholinomethyl)-3,4-dihydroquinoxaline-1(2H)-carboxamide]
- anti-HBV activity (in words) ([1]; AML12HBV10 cells): reduced the activity significantly

SMILES: O=C(Nc1ccc(F)c(Cl)c1)N1c2ccccc2NCC1c1ccccc1 (stereo not drawn) [Compound 74, N-(3-chloro-4-fluorophenyl)-2-phenyl-3,4-dihydroquinoxaline-1(2H)-carboxamide]
- anti-HBV activity (in words) ([1]; AML12HBV10 cells): sub-micromolar activity

SMILES: CC1(C)CCN(CC2CNc3ccccc3N2C(=O)Nc2ccc(F)c(Cl)c2)CC1 (stereo not drawn) [Compound 76, N-(3-chloro-4-fluorophenyl)-2-((4,4-dimethylpiperidin-1-yl)methyl)-3,4-dihydroquinoxaline-1(2H)-carboxamide]
- anti-HBV activity (in words) ([1]; AML12HBV10 cells): loss of activity

SMILES: N#Cc1cc(NC(=O)N2c3ccccc3NCC2CN2CCC(F)(F)CC2)ccc1F (stereo not drawn) [Compound 86, N-(3-cyano-4-fluorophenyl)-2-((4,4-difluoropiperidin-1-yl)methyl)-3,4-dihydroquinoxaline-1(2H)-carboxamide]
- EC50 ([1]; Hepatitis B virus, AML12HBV10, in Mus musculus): ~0.1 µM

SMILES: O=C(Nc1ccc(F)c(C(F)(F)F)c1)N1c2ccccc2NCC1CN1CCC(F)(F)CC1 (stereo not drawn) [Compound 87, 2-((4,4-difluoropiperidin-1-yl)methyl)-N-(4-fluoro-3-(trifluoromethyl)phenyl)-3,4-dihydroquinoxaline-1(2H)-carboxamide]
- anti-HBV activity (in words) ([1]; AML12HBV10 cells): moderate sub-micromolar

SMILES: O=C(Nc1cccc(Cl)c1)N1c2ccccc2NCC1CN1CCC(F)(F)CC1 (stereo not drawn) [Compound 89, N-(3-chlorophenyl)-2-((4,4-difluoropiperidin-1-yl)methyl)-3,4-dihydroquinoxaline-1(2H)-carboxamide]
- anti-HBV activity (in words) ([1]; AML12HBV10 cells): moderate sub-micromolar

SMILES: O=C(Nc1cc(F)c(F)c(F)c1)N1CCN(C(=O)Nc2ccc(F)c(Cl)c2)c2ccccc21 [Compound 95, N^1-(3-chloro-4-fluorophenyl)-N^4-(3,4,5-trifluorophenyl)-2,3-dihydroquinoxaline-1,4-dicarboxamide]
- anti-HBV activity (in words) ([1]; AML12HBV10 cells): sub-micromolar activities

SMILES: O=C(Nc1ccc(F)c(Cl)c1)N1CCN(C(=O)Nc2cc(Cl)c(F)cc2F)c2ccccc21 [Compound 96, N^1-(5-chloro-2,4-difluorophenyl)-N^4-(3-chloro-4-fluorophenyl)-2,3-dihydroquinoxaline-1,4-dicarboxamide]
- anti-HBV activity (in words) ([1]; AML12HBV10 cells): sub-micromolar activities

SMILES: O=C(Nc1ccc(F)c(Cl)c1)N1CC(CN2CCC(F)(F)C2)N(C(=O)Nc2ccc(F)c(Cl)c2)c2ccccc21 (stereo not drawn) [Compound 97, N^1,N4-bis(3-chloro-4-fluorophenyl)-2-((3,3-difluoropyrrolidin-1-yl)methyl)-2,3-dihydroquinoxaline-1,4-dicarboxamide]
- anti-HBV activity (in words) ([1]; AML12HBV10 cells): did not help to improve the activity significantly

SMILES: O=C(Nc1ccc(F)c(Cl)c1)N1CC(CN2CCC(F)(F)CC2)N(C(=O)Nc2ccc(F)c(Cl)c2)c2ccccc21 (stereo not drawn) [Compound 98, N^1,N^4-bis(3-chloro-4-fluorophenyl)-2-((4,4-difluoropiperidin-1-yl)methyl)-2,3-dihydroquinoxaline-1,4-dicarboxamide]
- anti-HBV activity (in words) ([1]; AML12HBV10 cells): did not help to improve the activity significantly

SMILES: CCC(C)NS(=O)(=O)c1ccc(F)c(C(=O)Nc2ccc(F)c(F)c2)c1 (stereo not drawn) [DVR-23]
- amount of encapsidated pgRNA [3]: significantly reduced
- viral DNA replication intermediates [3]: viral DNA replication was inhibited

SMILES: C=C1[C@H](CO)[C@@H](O)C[C@@H]1n1cnc2c(=O)[nH]c(N)nc21 [ETV, Entecavir]
- amount of total viral RNA [3]: did not alter
- amount of core protein [3]: did not alter
- amount of encapsidated pgRNA [3]: did not alter
- viral DNA replication intermediates [3]: drastically reduced
- amount of capsid-associated viral DNA ([3]; particle gel assay): drastically reduced

— publication PMC10753860 (European journal of medicinal chemistry, 2023)
